Test results: ChEMBL document CHEMBL1255410, “Activity of the investigational fluoroquinolone finafloxacin against ciprofloxacin-sensitive and -resistant Acinetobacter baumannii isolates” (2010)
≈ marks a conversion by molar mass, not a printed value.

How the values were obtained:
[1] = tested on: Acinetobacter baumannii; assay: Antimicrobial activity against Acinetobacter baumannii isolate 59 harboring GyrA Ser83-Leu and ParC Glu84-Lys mutation at pH 7.2; format: functional
In short: (§1)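 Agar dilution MIC on Mueller-Hinton agar under standard conditions (pH 7.2). Antibiotic-containing plates were made the same day from freshly prepared medium. Agar pH was checked after solidifying. Both fluoroquinolones were tested simultaneously against A. baumannii isolates with characterized gyrA/parC genes. MICs are in μg/ml.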

[2] = tested on: Acinetobacter baumannii; assay: Antimicrobial activity against Acinetobacter baumannii isolate 21 harboring GyrA Ser83-Leu mutation at pH 7.2; format: functional
In short: (§2)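 MIC by agar dilution on Mueller-Hinton agar under standard conditions (pH 7.2), against isolates with characterized gyrA/parC genes. Agar pH was checked after solidifying. Plates for both drugs were prepared the same day from freshly made media, and MICs were determined simultaneously with the pH 5.8 set.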

[3] = tested on: Acinetobacter baumannii; assay: Antimicrobial activity against Acinetobacter baumannii isolate 12 at pH 5.8; format: functional
In short: (§3)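 MIC by agar dilution on Mueller-Hinton agar acidified to pH 5.8 with HCl before antibiotic-containing plates were poured. Agar pH was rechecked once the agar had solidified. Isolates had characterized gyrA/parC genes. Plates for both drugs were made the same day from fresh media, and MICs were read in parallel with the standard-pH set.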

[4] = tested on: Acinetobacter baumannii; assay: Antimicrobial activity against Acinetobacter baumannii isolate 27 harboring GyrA Ser83-Leu mutation at pH 5.8; format: functional; in short: as §3
[5] = tested on: Acinetobacter baumannii; assay: Antimicrobial activity against Acinetobacter baumannii isolate 66 harboring GyrA Ser83-Leu mutation at pH 7.2; format: functional; in short: as §1
[6] = tested on: Acinetobacter baumannii; assay: Antimicrobial activity against Acinetobacter baumannii isolate 63 harboring GyrA Ser83-Leu and ParC Glu84-Lys mutation at pH 5.8; format: functional
In short: (§4)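 Agar dilution MIC on Mueller-Hinton agar acidified to pH 5.8 with HCl before the antibiotic-containing plates were poured. Agar pH was checked after solidifying. Plates were made the same day from fresh medium. Both fluoroquinolones were tested simultaneously against A. baumannii isolates with characterized gyrA/parC genes. MICs are in μg/ml.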

[7] = tested on: Acinetobacter baumannii; assay: Antimicrobial activity against Acinetobacter baumannii isolate 28 harboring GyrA Ser83-Leu mutation at pH 5.8; format: functional; in short: as §3
[8] = tested on: Acinetobacter baumannii; assay: Antimicrobial activity against Acinetobacter baumannii isolate 10 at pH 5.8; format: functional; in short: as §3
[9] = tested on: Acinetobacter baumannii; assay: Antimicrobial activity against Acinetobacter baumannii isolate 60 harboring GyrA Ser83-Leu and ParC Ser80-Leu mutation at pH 5.8
[10] = tested on: Acinetobacter baumannii; assay: Antimicrobial activity against Acinetobacter baumannii isolate 35 harboring GyrA Ser83-Leu mutation at pH 7.2; format: functional
In short: (§5)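 Agar dilution MIC on Mueller-Hinton agar. For the acidic condition, HCl was added to bring the agar to pH 5.8 before pouring the antibiotic plates, and the pH was checked after the agar set. The standard condition was pH 7.2. Both drugs' plates were made the same day from fresh medium, and MICs were read at the same time.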

[11] = tested on: Acinetobacter baumannii; assay: Antimicrobial activity against Acinetobacter baumannii isolate 62 harboring GyrA Ser83-Leu and ParC Ser80-Leu mutation at pH 5.8; format: functional; in short: as §4
[12] = tested on: Acinetobacter baumannii; assay: Antimicrobial activity against Acinetobacter baumannii isolate 34 harboring GyrA Ser83-Leu mutation at pH 7.2; format: functional; in short: as §5
[13] = tested on: Acinetobacter baumannii; assay: Antimicrobial activity against Acinetobacter baumannii isolate 6 at pH 7.2; format: functional; in short: as §1
[14] = tested on: Acinetobacter baumannii; assay: Antimicrobial activity against adeB overexpressing Acinetobacter baumannii isolate 68 harboring GyrA Ser83-Leu and ParC Ser80-Leu mutation at pH 5.8; format: functional; in short: as §4
[15] = tested on: Acinetobacter baumannii; assay: Antimicrobial activity against adeB overexpressing Acinetobacter baumannii isolate 67 harboring GyrA Ser83-Leu and ParC Ser80-Leu mutation at pH 7.2; format: functional; in short: as §1
[16] = tested on: Acinetobacter baumannii; assay: Antimicrobial activity against Acinetobacter baumannii isolate 14 at pH 7.2; format: functional; in short: as §2
[17] = tested on: Acinetobacter baumannii; assay: Antimicrobial activity against Acinetobacter baumannii isolate 52 harboring GyrA Ser83-Leu and ParC Ser80-Leu mutation at pH 5.8; format: functional; in short: as §5
[18] = tested on: Acinetobacter baumannii; assay: Antimicrobial activity against Acinetobacter baumannii isolate 7 at pH 5.8; format: functional; in short: as §4
[19] = tested on: Acinetobacter baumannii; assay: Antimicrobial activity against Acinetobacter baumannii isolate 40 harboring GyrA Ser83-Leu mutation at pH 5.8; format: functional; in short: as §5
[20] = tested on: Acinetobacter baumannii; assay: Antimicrobial activity against Acinetobacter baumannii isolate 13 at pH 5.8; format: functional; in short: as §3
[21] = tested on: Acinetobacter baumannii; assay: Antimicrobial activity against Acinetobacter baumannii isolate 33 harboring GyrA Ser83-Leu mutation at pH 5.8; format: functional; in short: as §5
[22] = tested on: Acinetobacter baumannii; assay: Antimicrobial activity against Acinetobacter baumannii isolate 1 at pH 7.2; format: functional; in short: as §2
[23] = tested on: Acinetobacter baumannii; assay: Antimicrobial activity against Acinetobacter baumannii isolate 48 harboring GyrA Ser83-Leu and ParC Ser80-Leu mutation at pH 7.2; format: functional; in short: as §5
[24] = tested on: Acinetobacter baumannii; assay: Antimicrobial activity against Acinetobacter baumannii isolate 10 at pH 7.2; format: functional; in short: as §2
[25] = tested on: Acinetobacter baumannii; assay: Antimicrobial activity against Acinetobacter baumannii isolate 42 harboring GyrA Ser83-Leu mutation at pH 5.8; format: functional; in short: as §5
[26] = tested on: Acinetobacter baumannii; assay: Antimicrobial activity against Acinetobacter baumannii isolate 55 harboring GyrA Ser83-Leu and ParC Ser80-Leu mutation at pH 7.2; format: functional; in short: as §1
[27] = tested on: Acinetobacter baumannii; assay: Antimicrobial activity against Acinetobacter baumannii isolate 28 harboring GyrA Ser83-Leu mutation at pH 7.2; format: functional; in short: as §2
[28] = tested on: Acinetobacter baumannii; assay: Antimicrobial activity against adeB overexpressing Acinetobacter baumannii isolate 67 harboring GyrA Ser83-Leu and ParC Ser80-Leu mutation at pH 5.8; format: functional; in short: as §4
[29] = tested on: Acinetobacter baumannii; assay: Antimicrobial activity against Acinetobacter baumannii isolate 3 at pH 7.2; format: functional; in short: as §2
[30] = tested on: Acinetobacter baumannii; assay: Antimicrobial activity against Acinetobacter baumannii isolate 26 harboring GyrA Ser83-Leu mutation at pH 7.2; format: functional; in short: as §2
[31] = tested on: Acinetobacter baumannii; assay: Antimicrobial activity against Acinetobacter baumannii isolate 57 harboring GyrA Ser83-Leu and ParC Ser80-Phe mutation at pH 5.8; format: functional; in short: as §4
[32] = tested on: Acinetobacter baumannii; assay: Antimicrobial activity against Acinetobacter baumannii isolate 53 harboring GyrA Ser83-Leu and ParC Ser80-Leu mutation at pH 7.2; format: functional; in short: as §5
[33] = tested on: Acinetobacter baumannii; assay: Antimicrobial activity against Acinetobacter baumannii isolate 9 at pH 7.2; format: functional; in short: as §1
[34] = tested on: Acinetobacter baumannii; assay: Antimicrobial activity against Acinetobacter baumannii isolate 1 at pH 5.8; format: functional; in short: as §3
[35] = tested on: Acinetobacter baumannii; assay: Antimicrobial activity against Acinetobacter baumannii isolate 8 at pH 5.8; format: functional; in short: as §4
[36] = tested on: Acinetobacter baumannii; assay: Antimicrobial activity against Acinetobacter baumannii isolate 45 harboring GyrA Ser83-Leu and ParC Ser80-Leu mutation at pH 5.8; format: functional; in short: as §5
[37] = tested on: Acinetobacter baumannii; assay: Antimicrobial activity against Acinetobacter baumannii isolate 11 at pH 5.8; format: functional; in short: as §3
[38] = tested on: Acinetobacter baumannii; assay: Antimicrobial activity against Acinetobacter baumannii isolate 37 harboring GyrA Ser83-Leu mutation at pH 5.8; format: functional; in short: as §5
[39] = tested on: Acinetobacter baumannii; assay: Antimicrobial activity against Acinetobacter baumannii isolate 25 harboring GyrA Ser83-Leu mutation at pH 5.8; format: functional; in short: as §3
[40] = tested on: Acinetobacter baumannii; assay: Antimicrobial activity against Acinetobacter baumannii isolate 58 harboring GyrA Ser83-Leu and ParC Ser80-Leu mutation at pH 5.8; format: functional; in short: as §4
[41] = tested on: Acinetobacter baumannii; assay: Antimicrobial activity against Acinetobacter baumannii isolate 19 harboring GyrA Ser83-Leu mutation at pH 7.2; format: functional; in short: as §2

O=C(O)c1cn(C2CC2)c2cc(N3CCNCC3)c(F)cc2c1=O [CIPROFLOXACIN]
MIC [1]: 128 µg/mL (≈ 386 µM)
MIC [2]: 4 µg/mL (≈ 12.1 µM)
MIC [3]: 2 µg/mL (≈ 6.04 µM)
MIC [4]: 32 µg/mL (≈ 96.6 µM)
MIC [5]: 32 µg/mL (≈ 96.6 µM)
MIC [6]: > 128 µg/mL
MIC [7]: 32 µg/mL (≈ 96.6 µM)
MIC [8]: 2 µg/mL (≈ 6.04 µM)
MIC [9]: > 128 µg/mL
MIC [10]: 8 µg/mL (≈ 24.1 µM)
MIC [11]: > 128 µg/mL
MIC [12]: 8 µg/mL (≈ 24.1 µM)
MIC [13]: 0.12 µg/mL (≈ 0.362 µM)
MIC [14]: > 128 µg/mL
MIC [15]: > 128 µg/mL
MIC [16]: 0.5 µg/mL (≈ 1.51 µM)
MIC [17]: > 128 µg/mL
MIC [18]: 2 µg/mL (≈ 6.04 µM)
MIC [19]: > 128 µg/mL
MIC [20]: 4 µg/mL (≈ 12.1 µM)
MIC [21]: 128 µg/mL (≈ 386 µM)
MIC [22]: 0.06 µg/mL (≈ 0.181 µM)
MIC [23]: 128 µg/mL (≈ 386 µM)
MIC [24]: 0.25 µg/mL (≈ 0.754 µM)
MIC [25]: > 128 µg/mL
MIC [26]: 128 µg/mL (≈ 386 µM)
MIC [27]: 4 µg/mL (≈ 12.1 µM)
MIC [28]: > 128 µg/mL
MIC [29]: 0.12 µg/mL (≈ 0.362 µM)
MIC [30]: 4 µg/mL (≈ 12.1 µM)
MIC [31]: > 128 µg/mL
MIC [32]: 128 µg/mL (≈ 386 µM)
MIC [33]: 0.25 µg/mL (≈ 0.754 µM)
MIC [34]: 2 µg/mL (≈ 6.04 µM)
MIC [35]: 2 µg/mL (≈ 6.04 µM)
MIC [36]: > 128 µg/mL
MIC [37]: 4 µg/mL (≈ 12.1 µM)
MIC [38]: 128 µg/mL (≈ 386 µM)
MIC [39]: 32 µg/mL (≈ 96.6 µM)
MIC [40]: > 128 µg/mL
MIC [41]: 1 µg/mL (≈ 3.02 µM)

N#Cc1c(N2C[C@@H]3NCCO[C@H]3C2)c(F)cc2c(=O)c(C(=O)O)cn(C3CC3)c12 [FINAFLOXACIN]
MIC [1]: 64 µg/mL (≈ 161 µM)
MIC [2]: 1 µg/mL (≈ 2.51 µM)
MIC [3]: 0.12 µg/mL (≈ 0.301 µM)
MIC [4]: 1 µg/mL (≈ 2.51 µM)
MIC [5]: 16 µg/mL (≈ 40.2 µM)
MIC [6]: 2 µg/mL (≈ 5.02 µM)
MIC [7]: 1 µg/mL (≈ 2.51 µM)
MIC [8]: 0.12 µg/mL (≈ 0.301 µM)
MIC [9]: 8 µg/mL (≈ 20.1 µM)
MIC [10]: 16 µg/mL (≈ 40.2 µM)
MIC [11]: 8 µg/mL (≈ 20.1 µM)
MIC [12]: 16 µg/mL (≈ 40.2 µM)
MIC [13]: 0.25 µg/mL (≈ 0.628 µM)
MIC [14]: 4 µg/mL (≈ 10 µM)
MIC [15]: 64 µg/mL (≈ 161 µM)
MIC [16]: 1 µg/mL (≈ 2.51 µM)
MIC [17]: 2 µg/mL (≈ 5.02 µM)
MIC [18]: 0.06 µg/mL (≈ 0.151 µM)
MIC [19]: 2 µg/mL (≈ 5.02 µM)
MIC [20]: 0.12 µg/mL (≈ 0.301 µM)
MIC [21]: 1 µg/mL (≈ 2.51 µM)
MIC [22]: 0.12 µg/mL (≈ 0.301 µM)
MIC [23]: 16 µg/mL (≈ 40.2 µM)
MIC [24]: 0.25 µg/mL (≈ 0.628 µM)
MIC [25]: 2 µg/mL (≈ 5.02 µM)
MIC [26]: 32 µg/mL (≈ 80.3 µM)
MIC [27]: 16 µg/mL (≈ 40.2 µM)
MIC [28]: 4 µg/mL (≈ 10 µM)
MIC [29]: 0.12 µg/mL (≈ 0.301 µM)
MIC [30]: 16 µg/mL (≈ 40.2 µM)
MIC [31]: 4 µg/mL (≈ 10 µM)
MIC [32]: 32 µg/mL (≈ 80.3 µM)
MIC [33]: 0.25 µg/mL (≈ 0.628 µM)
MIC [34]: 0.06 µg/mL (≈ 0.151 µM)
MIC [35]: 0.12 µg/mL (≈ 0.301 µM)
MIC [36]: 2 µg/mL (≈ 5.02 µM)
MIC [37]: 0.06 µg/mL (≈ 0.151 µM)
MIC [38]: 2 µg/mL (≈ 5.02 µM)
MIC [39]: 2 µg/mL (≈ 5.02 µM)
MIC [40]: 4 µg/mL (≈ 10 µM)
MIC [41]: 0.5 µg/mL (≈ 1.26 µM)
